Experimental data published in ChEMBL document CHEMBL4715891, “Development of sulfahydantoin derivatives as β-lactamase inhibitors” (Bioorg Med Chem Lett, 2021).

Experiments:
Bacteria [1] = assay: Inhibition of 15N-Labeled beta lactamase TEM-1 (unknown origin) over expressed in Escherichia coli BL21(DE3) cells assessed as residual activity at 1 mM by CENTA relative to control
Procedure, shortened: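 TEM-1 (116 nM) screened with inhibitor at 1 mM, hydrolysis of chromogenic CENTA at 300 μM (~8× Km of 36 μM) followed. Activity expressed relative to positive control lacking inhibitor, mean ± standard deviation of at least three replicates. Enzyme purity >83% by SDS-PAGE.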

[2] = Noncompetitive inhibition of 15N-Labeled beta lactamase TEM-1 (unknown origin) over expressed in Escherichia coli BL21(DE3) cells by CENTA; set-up: species or system Bacteria
[3] = Competitive inhibition of 15N-Labeled beta lactamase TEM-1 (unknown origin) over expressed in Escherichia coli BL21(DE3) cells by CENTA; set-up: species or system Bacteria
Bacteria [4] = assay: Inhibition of 15N-Labeled beta lactamase TEM-1 G1u104Lys/Gly238Ser double mutant (unknown origin) over expressed in Escherichia coli BL21(DE3) cells assessed as residual activity at 1 mM by CENTA relative to control
Procedure, shortened: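 TEM-15 produced in E. coli, purified to >83% by SDS-PAGE, used at 56 nM. Inhibitor screened at 1 mM against hydrolysis of the chromogenic substrate CENTA (300 μM). Activity expressed relative to the positive control without inhibitor, as mean ± standard deviation of at least three replicates.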

[5] = Inhibition of 15N-Labeled beta lactamase TEM-1 (unknown origin) over expressed in Escherichia coli BL21(DE3) cells by CENTA; set-up: species or system Bacteria
Procedure, shortened: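 IC50 against TEM-1 from CENTA (300 μM) hydrolysis using two-fold inhibitor dilutions; value derived by fitting a dose-response curve. Enzyme purity >83% by SDS-PAGE.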

[6] = Uncompetitive inhibition of 15N-Labeled beta lactamase TEM-1 (unknown origin) over expressed in Escherichia coli BL21(DE3) cells by CENTA; set-up: species or system Bacteria
[7] = Inhibition of 15N-Labeled beta lactamase TEM-1 G1u104Lys/Gly238Ser double mutant (unknown origin) over expressed in Escherichia coli BL21(DE3) cells by CENTA; set-up: species or system Bacteria
Procedure, shortened: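 TEM-15 from E. coli expression, purified to >83% by SDS-PAGE. Hydrolysis of the chromogenic substrate CENTA (300 μM) monitored across two-fold inhibitor dilutions. IC50 obtained by fitting a dose-response curve.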

Structure (SMILES)	Activity (Bacteria [1])	Ki [2]	Ki [3]	Activity (Bacteria [4])	IC50 [5]	Ki [6]	IC50 [7]
O=C(O)CN1C(=O)[C@H](Cc2ccc(F)cc2)N(Cc2ccc([N+](=O)[O-])cc2)S1(=O)=O	101%	–	–	–	–	–	–
COc1ccc(CN2[C@@H](Cc3ccc(Br)cc3)C(=O)N(CC(=O)O)S2(=O)=O)cc1	92%	–	–	–	–	–	–
O=C(O)CN1C(=O)[C@H](Cc2ccc(F)cc2)N(Cc2ccc(Br)cc2)S1(=O)=O	34%	510 µM	55 µM	53%	510 µM	455 µM	–
COc1ccc(CN2[C@@H](Cc3ccc(F)cc3)C(=O)N(CC(=O)O)S2(=O)=O)cc1	124%	–	–	–	–	–	–
O=C(O)CN1C(=O)[C@H](Cc2ccc(Br)cc2)N(Cc2ccc(Br)cc2)S1(=O)=O	10%	300 µM	32 µM	0%	300 µM	268 µM	130 µM
O=C(O)CN1C(=O)[C@H](Cc2ccc(Br)cc2)N(Cc2ccc([N+](=O)[O-])cc2)S1(=O)=O	100%	–	–	–	–	–	–
